ChEMBL document CHEMBL1156073, “Hydroxamic acids as a novel family of serine racemase inhibitors: mechanistic analysis reveals different modes of interaction with the pyridoxal-5'-phosphate cofactor” (J Med Chem, 2009)
The source made the active and inactive calls. No cut-off for these calls is given here.

How the values were obtained:
[1] = target: T1, Serine racemase (Mus musculus) (UniProt Q9QZX7); assay: Inhibition of mouse recombinant serine racemase expressed in Escherichia coli MC1061 assessed as formation of D-serine at 5 mM treated for 15 to 20 mins before addition of substrate by HPLC analysis in presence of increasing concentration of PLP
T1 sequence (whole entry): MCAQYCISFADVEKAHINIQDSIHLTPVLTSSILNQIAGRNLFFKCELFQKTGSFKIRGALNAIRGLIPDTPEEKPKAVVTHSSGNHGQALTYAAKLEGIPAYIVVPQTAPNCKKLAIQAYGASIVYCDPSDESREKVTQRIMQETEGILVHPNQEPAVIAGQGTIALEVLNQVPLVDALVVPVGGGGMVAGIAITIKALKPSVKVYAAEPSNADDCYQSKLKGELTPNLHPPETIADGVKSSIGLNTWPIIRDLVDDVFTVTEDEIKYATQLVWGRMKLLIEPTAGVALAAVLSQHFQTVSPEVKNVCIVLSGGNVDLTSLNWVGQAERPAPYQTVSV

[2] = target: T1, Serine racemase (Mus musculus); assay: Inhibition of mouse recombinant serine racemase expressed in Escherichia coli MC1061 assessed as formation of D-serine at 5 mM after 30 mins by HPLC analysis in presence of 5 fold molar excess of MgCl2 over compound
Serine racemase [3] = target: T2, Serine racemase (Mus musculus, UniProt Q9QZX7); assay: Inhibition of mouse recombinant serine racemase expressed in Escherichia coli MC1061 assessed as formation of D-serine after 30 mins by HPLC analysis
T2 sequence (Q9QZX7 whole entry): T1 sequence (whole entry)
How it was run: (§1)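 Mouse SR (E. coli MC1061, arabinose-induced, three-step chromatography, ~90% pure) incubated in pH 8.0 buffer with 10 μM PLP, 1 mM ATP, 1 mM MgCl2, 5 mM DTT. Screening used 5 mM L-serine and 5 mM test compound; IC50 runs varied inhibitor at 5 mM L-serine. 30 min at 37 C, stopped with 0.3 M HClO4; D-serine quantified by HPLC. Duplicate or triplicate runs.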

[4] = Binding affinity to pyridoxal-5'-phosphate assessed as formation of syn- and anti-PLP-aldoxime by NMR spectroscopy
How it was run: (§2)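 Compound and PLP solutions prepared in 100 mM phosphate buffer in D2O, pD held near 8.0; chemical shifts followed by NMR after mixing.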

[5] = Chemical stability assessed as hydrolysis-associated hydroxylamine formation at 0.05 mM after 1 hr in phosphate buffer of pH 8; assay type: physicochemical; details: pH 8, 1 h, 50 µM
How it was run: (§3)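 Compound at 0.5 mM or 0.05 mM, diluted from fresh 10 mM stocks, held in 100 mM phosphate buffer pH 8.0 or 7.4 at room temperature for 0, 30 or 60 min. Picrylsulfonic acid then added; released hydroxylamine read as absorbance at 494 nm 15 min later.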

[6] = Binding affinity to pyridoxal-5'-phosphate assessed as formation of PLP-aldoxime at 5 mM after 1 hr by UV/vis spectroscopy
How it was run: (§4)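 PLP and compound solutions in 100 mM phosphate buffer pH 8.0 mixed 1:1, giving 300 μM PLP and 5 mM compound final. Incubated 1 h at room temperature, then absorbance scanned from 310 to 500 nm.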

[7] = Binding affinity to pyridoxal-5'-phosphate assessed as formation of PLP-aldoxime by ESI-MS analysis
How it was run: (§5)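 Compound weighed into PLP stock at about 1:1 molar ratio with PLP, with or without 200 mM ammonium sulfate pH 8.0. Mixture diluted 40- to 100-fold in water and analysed by ESI-MS in negative ion mode.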

Serine racemase [8] = target: T2, Serine racemase; assay: (§6) Inhibition of mouse recombinant serine racemase expressed in Escherichia coli MC1061 assessed as formation of D-serine after 30 mins by Linewaver-burk and Eadie-Hofstee plot analysis
How it was run: (§7)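 Mouse SR racemization at varied L-serine and inhibitor concentrations, pH 8.0, 10 μM PLP, 30 min at 37 C. End-point HPLC measured D-serine peak area relative to a glycine internal standard, in triplicate. Global nonlinear fit followed by linear transformation.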

[9] = target: T1, Serine racemase (Mus musculus); assay: Inhibition of mouse recombinant serine racemase expressed in Escherichia coli MC1061 assessed as formation of D-serine at 5 mM in phosphate buffer of pH 8 treated for 15 to 20 mins before addition of substrate by HPLC analysis in presence of 10 uM PLP
[10] = Chemical stability assessed as hydrolysis-associated hydroxylamine formation at 0.05 mM after 1 hr in phosphate buffer of pH 7.4; assay type: physicochemical; details: pH 7.4, 1 h, 50 µM; how it was run: as §3
[11] = target: T3, Serine racemase (Homo sapiens) (UniProt Q9GZT4); assay: Inhibition of human recombinant serine racemase assessed as formation of D-serine at 5 mM treated for 15 to 20 mins before addition of substrate by HPLC analysis in presence of increasing concentration of PLP
T3 sequence (whole entry): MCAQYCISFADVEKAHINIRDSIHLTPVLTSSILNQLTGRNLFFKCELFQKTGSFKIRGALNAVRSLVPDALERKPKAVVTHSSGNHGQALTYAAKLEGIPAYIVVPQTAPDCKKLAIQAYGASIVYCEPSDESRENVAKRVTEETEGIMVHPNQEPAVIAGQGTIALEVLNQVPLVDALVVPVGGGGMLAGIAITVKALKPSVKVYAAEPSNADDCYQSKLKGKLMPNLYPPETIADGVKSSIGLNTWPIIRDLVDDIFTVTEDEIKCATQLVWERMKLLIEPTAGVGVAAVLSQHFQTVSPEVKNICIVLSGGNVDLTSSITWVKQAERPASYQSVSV

[12] = target: T1, Serine racemase (Mus musculus); assay: Inhibition of mouse recombinant serine racemase expressed in Escherichia coli MC1061 assessed as formation of D-serine at 5 mM after 30 mins by HPLC analysis; how it was run: as §1
[13] = target: T1, Serine racemase (Mus musculus); assay: as §6; how it was run: as §7
[14] = target: T3, Serine racemase (Homo sapiens); assay: Inhibition of human recombinant serine racemase assessed as formation of D-serine at 5 mM in phosphate buffer of pH 8 treated for 15 to 20 mins before addition of substrate by HPLC analysis in presence of 10 uM PLP
How it was run: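 Recombinant human SR assayed as for mouse SR: pH 8.0 buffer with 10 μM PLP, 1 mM ATP, 1 mM MgCl2, 5 mM DTT, 5 mM L-serine and 5 mM compound. Incubated 30 min at 37 C, stopped with HClO4; D-serine measured by HPLC.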

[15] = target: T4, L-serine dehydratase/L-threonine deaminase (Rattus norvegicus) (UniProt P09367); assay: Inhibition of rat SDH expressed in Escherichia coli BL21-RIL assessed as formation of pyruvate at 5 mM in phosphate buffer of pH 8 treated for 15 to 20 mins before addition of substrate by HPLC analysis in presence of 10 uM PLP
T4 sequence (whole entry): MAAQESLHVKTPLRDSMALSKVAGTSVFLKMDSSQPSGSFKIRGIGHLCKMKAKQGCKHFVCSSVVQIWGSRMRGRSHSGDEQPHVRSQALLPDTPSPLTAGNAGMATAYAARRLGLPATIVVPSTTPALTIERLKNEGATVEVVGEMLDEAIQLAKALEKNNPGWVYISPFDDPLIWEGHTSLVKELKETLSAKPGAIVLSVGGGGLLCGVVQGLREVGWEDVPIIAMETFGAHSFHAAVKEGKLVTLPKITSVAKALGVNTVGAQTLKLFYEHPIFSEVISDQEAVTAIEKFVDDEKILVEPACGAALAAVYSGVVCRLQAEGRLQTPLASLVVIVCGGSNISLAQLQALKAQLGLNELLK
How it was run: (§8)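 Enzyme in 50 mM phosphate buffer pH 8.0 with 10 μM PLP, preincubated with 5 mM inhibitor at room temperature for 15-20 min. Substrate added near KM: alanine racemase 5 mM D-alanine (L-alanine formed); SDH 50 mM L-serine (SDH partially purified, ~50%, from E. coli BL21-RIL); transaminase 5 mM L-aspartic acid plus 5 mM α-ketoglutarate. Products analysed by HPLC.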

[16] = Binding affinity to pyridoxal-5'-phosphate assessed as formation of PLP-aldimine by NMR spectroscopy; how it was run: as §2
[17] = Inhibition of broad-range bacterial transaminase assessed as formation of L-glutamic acid at 5 mM in phosphate buffer of pH 8 treated for 15 to 20 mins before addition of substrate by HPLC analysis in presence of 10 uM PLP; how it was run: as §8
[18] = Binding affinity to pyridoxal-5'-phosphate assessed as PLP-amino acid Schiff base interaction at 5 mM after 1 hr by UV/vis spectroscopy; how it was run: as §4
[19] = Binding affinity to 4-5 mM pyridoxal-5'-phosphate assessed as formation of PLP-aldimine by ESI-MS analysis; how it was run: as §5
[20] = target: T5, Alanine racemase (Geobacillus stearothermophilus) (UniProt P10724); assay: Inhibition of Bacillus stearothermophilus alanine racemase assessed as formation of L-alanine at 5 mM in phosphate buffer of pH 8 treated for 15 to 20 mins before addition of substrate by HPLC analysis in presence of 10 uM PLP; how it was run: as §8
T5 sequence (whole entry): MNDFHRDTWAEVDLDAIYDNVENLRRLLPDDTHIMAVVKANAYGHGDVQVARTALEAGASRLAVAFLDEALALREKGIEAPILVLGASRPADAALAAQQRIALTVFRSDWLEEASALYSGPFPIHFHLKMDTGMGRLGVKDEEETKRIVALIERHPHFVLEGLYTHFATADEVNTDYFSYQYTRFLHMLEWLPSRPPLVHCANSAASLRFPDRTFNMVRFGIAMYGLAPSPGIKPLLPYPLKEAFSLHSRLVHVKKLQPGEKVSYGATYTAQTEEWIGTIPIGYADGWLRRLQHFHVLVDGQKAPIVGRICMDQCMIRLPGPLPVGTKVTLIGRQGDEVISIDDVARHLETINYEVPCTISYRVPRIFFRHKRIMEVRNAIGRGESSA

[21] = Chemical stability assessed as hydrolysis-associated hydroxylamine formation at 0.5 mM after 1 hr in phosphate buffer of pH 7.4; assay type: physicochemical; details: pH 7.4, 1 h, 500 µM; how it was run: as §3
[22] = Binding affinity to pyridoxal-5'-phosphate assessed as formation of syn- and anti-PLP-aldoxime after 20 hrs by NMR spectroscopy; how it was run: as §2
[23] = Chemical stability assessed as hydrolysis-associated hydroxylamine formation at 0.5 mM after 1 hr in phosphate buffer of pH 8; assay type: physicochemical; details: pH 8, 1 h, 500 µM; how it was run: as §3
[24] = Binding affinity to 30 mM pyridoxal-5'-phosphate assessed as formation of PLP-aldimine by ESI-MS analysis
[25] = Binding affinity to pyridoxal-5'-phosphate assessed as formation of PLP-aldimine at active site by ESI-MS analysis; how it was run: as §5
[26] = Binding affinity to pyridoxal-5'-phosphate assessed as compound remaining after 12 days by NMR spectroscopy; how it was run: as §2

Compound	IC50 (Serine racemase [3]) [µM]	Activity [4]	Activity [6]	Activity [7]	inhibition [9]	inhibition [12]	Stability [21]	Stability [23]	Activity [24]	further results
O=C(CC(=O)NO)NO [MALONODIHYDROXAMIC ACID]	370	Active	Active	Active	Active	–	–	–	–	inhibition [1]: inactive; inhibition [2]: Active; Stability [5]: Unstable; Ki (Serine racemase [8]): 417 µM; Stability [10]: Unstable; inhibition [11]: inactive
O=C(CCCCCCC(=O)Nc1ccccc1)NO	–	Active	inactive	–	–	inactive	–	–	–	–
O=C(CCC(=O)NO)NO [SUCCINODIHYDROXAMIC ACID]	90	Active	Active	Active	Active	–	–	–	–	inhibition [1]: inactive; Stability [5]: Unstable; Ki [13]: 3.6 µM; Stability [10]: Unstable; inhibition [11]: inactive
NCC(=O)NO	–	–	–	–	–	inactive	–	–	Active	Activity [25]: inactive
NCC(=O)O	–	–	–	–	–	–	–	–	Active	–

More lines, main results first:

IC50 (Serine racemase [3]) [µM]	Activity [4]	Activity [6]	Activity [7]	inhibition [9]	inhibition [12]	Stability [21]	Stability [23]	Activity [24]	Compound	further results
1300	–	Active	–	Active	–	–	–	–	N[C@@H](CC(=O)NO)C(=O)O	inhibition [14]: Active; inhibition [15]: Active; Activity [16]: Active; inhibition [17]: inactive; Activity [18]: Active; Activity [19]: Active; inhibition [20]: inactive
–	inactive	–	inactive	–	inactive	Stable	Stable	–	O=C(CCCCCCC(=O)NO)NO [SUBEROHYDROXAMIC ACID]	Activity [22]: inactive
–	inactive	inactive	inactive	–	inactive	Stable	Stable	–	O=C(CCCCC(=O)NO)NO	Activity [22]: inactive
–	–	–	–	–	inactive	–	–	Active	CC(O)C(N)C(=O)NO (stereo unspecified)	Activity [25]: inactive
–	inactive	inactive	inactive	inactive	inactive	Stable	Stable	–	O=C(NO)C(=O)NO	inhibition [14]: inactive; inhibition [15]: inactive; inhibition [17]: inactive; Activity [26]: 20%; inhibition [20]: inactive
